These results are taken from ChEMBL document CHEMBL1157732, “Piperazinyl pyrimidine derivatives as potent gamma-secretase modulators” (Bioorg Med Chem Lett, 2010).

A short description of assay [1]: Activity at gamma-secretase expressed in human SH-SY5Y cells assessed as inhibition of amyloid beta 42 production by electrochemiluminescence assay. In kind it is cell-based. The gist of the method:
(§1)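 SH-SY5Y cells stably overexpressing the β-APP C-terminal fragment SPA4CT; Aβ40 and Aβ42 peptides secreted into the medium quantified by electrochemiluminescent detection; IC50 values derived from these measurements.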

Another assay addresses Gamma-secretase. As to the kind of experiment: Inhibition of gamma-secretase-mediated NotchdeltaE cleavage in human HeLa cells by luciferase assay. The class given is cell-based.
Assay [2] is described as follows: Activity at gamma-secretase expressed in human SH-SY5Y cells assessed as inhibition of amyloid beta 40 production by electrochemiluminescence assay. The class given is cell-based. The procedure, abridged: as §1
The target of assay [3] is Gamma-secretase (Homo sapiens) (UniProt Q96BI3+Q9NZ42+Q8WW43+P49768+Q92542+P49810). As to the kind of experiment: Selectivity ratio, IC50 for human gamma-secretase-mediated NotchdeltaE cleavage to IC50 for gamma-secretase-mediated amyloid beta 42 production. The class given is protein-complex assay.

As for `COc1ccc(N2CCN(c3nc(Nc4cc(C(C)(C)C)ccc4C)cc(OCCC4CCCN4C)n3)CC2(C)C)cc1` (stereo not given), the IC50 (commonly the midpoint of a concentration-inhibition curve) in assay [1] was 0.235 µM; on Gamma-secretase it was greater than 50 µM; in assay [2] it was 5.6 µM. For the same molecule, the Ratio IC50 in assay [3] is greater than 210.
Consider `COc1ccc(N2CCN(c3nc(CC(=O)O)cc(Nc4cc(C(C)(C)C)ccc4C)n3)CC2(C)C)cc1`, for which the figures for the IC50 in assay [1] and in assay [2] were 0.572 µM and 6.41 µM, respectively.
For `COc1ccc(N2CCN(c3nc(Nc4cc(C(C)(C)C)ccc4C)cc(OC)n3)CC2(C)C)cc1`, the results for the IC50 (in assay [1]; against Gamma-secretase; in assay [2]) were 0.262 µM, greater than 50 µM and 5.68 µM, respectively. In assay [3], the Ratio IC50 was greater than 190.
Take `COc1ccc(N2CCN(c3nccc(Nc4cc(C(C)(C)C)nn4CC(F)(F)F)n3)CC2(C)C)cc1`: the IC50 in assay [1] was determined as 0.272 µM; in assay [2], 5.09 µM.
Regarding `COc1ccc(N2CCN(c3nc(Nc4cc(C(C)(C)C)ccc4C)cc(OCCC(C)(C)O)n3)CC2(C)C)cc1`, the IC50 in assay [1] is 0.216 µM; at Gamma-secretase it was greater than 50 µM; in assay [2] it was 5.45 µM. The Ratio IC50 in assay [3] is greater than 230.
Take `COc1ccc(N2CCN(c3nccc(Nc4cc(C(C)(C)C)ccc4Cl)n3)CC2(C)C)cc1`: the IC50 turned out to be 0.695 µM in assay [1] and 1 µM in assay [2].
Regarding `CCOc1cc(C)c(Nc2ccnc(N3CCN(c4ccc(OC)cc4)C(C)(C)C3)n2)cc1C`, the IC50 came out at 0.534 µM in assay [1] and 6.3 µM in assay [2].
Turning to `COc1ccc(N2CCN(c3nc(N)cc(Nc4cc(C(C)(C)C)ccc4C)n3)CC2(C)C)cc1`, the IC50 in assay [1] was 0.088 µM; against Gamma-secretase, 34.4 µM; in assay [2], 0.83 µM. For the same molecule, in assay [3], the Ratio IC50 was found to be 390.
Take `COc1ccc(N2CCN(c3nc(CS(C)(=O)=O)cc(Nc4cc(C(C)(C)C)ccc4C)n3)CC2(C)C)cc1`: the IC50 worked out at 0.348 µM in assay [1] and 6.46 µM in assay [2].
On to `COc1ccc(N2CCN(c3nc(Nc4cc(C(C)(C)C)ccc4C)cc(C(=O)NCC4CCCO4)n3)CC2(C)C)cc1` (stereo not given), for which the IC50 in assay [1] is 0.194 µM; on Gamma-secretase, greater than 50 µM; in assay [2], 8.12 µM. Besides, the Ratio IC50 in assay [3] is greater than 250.
Regarding `CNC(=O)c1cc(Nc2cc(C(C)(C)C)ccc2C)nc(N2CCN(c3ccc(OC)cc3)C(C)(C)C2)n1`, the IC50 stood at 0.307 µM in assay [1] and 2.98 µM in assay [2].
The like results for `COc1ccc(N2CCN(c3nccc(Nc4cc(C(C)(C)C)ccc4C)n3)CC2(C)C)cc1` were, in that order, 0.255 µM and 5.57 µM.
Turning to `COC(=O)c1cc(Nc2cc(C(C)(C)C)ccc2C)nc(N2CCN(c3ccc(OC)cc3)C(C)(C)C2)n1`, the IC50 worked out at 0.085 µM in assay [1] and 2.29 µM in assay [2].
Turning to `COc1ccc(N2CCN(c3nc(Nc4cc(C(C)(C)C)ccc4C)cc(S(C)(=O)=O)n3)CC2(C)C)cc1`, the IC50 in assay [1] came out at 0.4 µM; in assay [2] it was 5.78 µM.
The like results for `COc1ccc(N2CCN(c3nccc(Nc4cc(-c5ccccc5)ccc4C)n3)CC2(C)C)cc1` were, in that order, 0.41 µM and 2.28 µM.
Taken in the same sequence, the figures for `CCOc1ccc(Nc2ccnc(N3CCN(c4ccc(OC)cc4)C(C)(C)C3)n2)c(C)c1` were 3.44 µM and 10 µM.
The like results for `COc1ccc(N2CCN(c3nc(Nc4cc(C(C)(C)C)ccc4C)cc(C(=O)O)n3)CC2(C)C)cc1` were, in that order, 0.234 µM and 1.93 µM.
In the case of `COc1ccc(N2CCN(c3nc(Nc4cc(C(C)(C)C)ccc4C)cc(OCCN4CCOCC4)n3)CC2(C)C)cc1`, the IC50 in assay [1] was 0.263 µM; on Gamma-secretase, greater than 50 µM; in assay [2], 6.15 µM. Also, the Ratio IC50 in assay [3] is greater than 190.
For `COc1ccc(N2CCN(c3nc(Nc4cc(C(C)(C)C)ccc4C)cc(OCCN(C)C)n3)CC2(C)C)cc1`, the IC50 was found to be 0.108 µM in assay [1], 28.8 µM on Gamma-secretase and 1.59 µM in assay [2]. The Ratio IC50 in assay [3] turned out to be 270.
The like results for `COc1ccc(N2CCN(c3nc(CO)cc(Nc4cc(C(C)(C)C)ccc4C)n3)CC2(C)C)cc1` were, in that order, 0.034 µM, 6.14 µM, 0.823 µM and 180.
Consider `CCN(CC)c1cc(C)c(Nc2ccnc(N3CCN(c4ccc(OC)cc4)CC3)n2)cc1C`, for which the figures for the half-maximal inhibitory concentration (IC50) in assay [1] and in assay [2] were 1.91 µM and 3.74 µM, respectively.
In the case of `COc1ccc(N2CCN(c3nc(Nc4cc(C(C)(C)C)ccc4C)cc(C(=O)NCCN(C)C)n3)CC2(C)C)cc1`, the values for the IC50 in assay [1] and in assay [2] were 0.112 µM and 1.71 µM, respectively.
Taken in the same sequence, the figures for `CCN(CC)c1cc(C)c(Nc2ccnc(N3CCN(c4ccc(OC)cc4)C(C)(C)C3)n2)cc1C` were 0.169 µM and 2.95 µM.
The like results for `COc1ccc(N2CCN(c3nccc(Nc4cc(C(C)(C)C)nn4C)n3)CC2(C)C)cc1` were, in that order, 0.15 µM and 1.94 µM.
Taken in the same sequence, the figures for `CCOc1cc(C)c(Nc2ccnc(N3CCN(c4ccc(OC)cc4)C(C)(C)C3)n2)cc1C(C)C` were 0.0356 µM and 0.737 µM.
For the molecule `COc1ccc(N2CCN(c3nccc(Nc4cc(C)ccc4C)n3)CC2(C)C)cc1`, the IC50 in assay [1] stood at 1 µM; in assay [2], 4.58 µM.
`COc1ccc(N2CCN(c3nc(Nc4cc(C(C)(C)C)ccc4C)cc(N(C)CCN(C)C)n3)CC2(C)C)cc1`: the IC50 is 0.213 µM in assay [1] and 1.97 µM in assay [2].
